Screening results as filed in PubChem.
This is a sample that favours compounds with a hit; in the whole collection about 3.8% have one here.
KCNQ1 act = human KCNQ1 channel potentiation or activation. P51787. CHO-K1 KCNQ1, thallium flux FluxOR fluorescence; stronger effect = higher value. B-score at 10 µM. 310,000 compounds, 0.35% hits. AID 2648;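 active = fluorescence ratio B-score, a plate-corrected score, at least three library SD, with initial intensity B-score within 5 SD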
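Test system: CHO-K1 cells stably expressing KCNQ1 / Medium: assay buffer / Also added: depolarizing K+/Tl+ stimulus, K2SO4 and Tl2SO4 each 12.5 mM in 5x stock / Incubation: 90 min dye loading and 20 min compound exposure, both at room temperature / Signal: thallium influx via FluxOR fluorescence, kinetic imaging / Evaluation: B score of baseline-normalized fluorescence ratio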
KCNK3 inh = human KCNK3 channel inhibition, primary screen. O14649. CHO-KCNK3 thallium flux, FluxOR fluorescence; stronger effect = lower value. B-score at 10 µM. 340,000 compounds, 0.84% hits. AID 602410;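 active = B-score under library mean minus 4 SD, starting fluorescence ratio at most library mean plus 5 SD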;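 note: more negative B-score means stronger inhibition of thallium flux through KCNK3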
Kir21 inh = Kir2.1 (mouse) channel inhibition; HEK293-Kir2.1, FluxOR thallium flux fluorescence; stronger effect = lower value; B-score at 10 µM; P35561; 310,000 compounds, 0.85% hits;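 active = fluorescence ratio B-score at or below minus 3 SD of library scores, with starting-brightness B-score within 2 SD, cut at about -4.2 in these data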;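 note: channel flux triggered by added potassium and thallium sulfate stimulus; B-score of peak minus minimum fluorescence over baseline after thallium stimulus; more negative B-score means stronger Kir2.1 block with less thallium influx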
hERG rescue = shields human hERG channel from block by proarrhythmic agents. Q12809. CHO-hERG, FluxOR thallium flux, dofetilide IC70 present. activation (rescue from dofetilide block), less the hit threshold, % at 10 µM. 310,000 compounds, 0.51% hits;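 active = activation above the mean of controls blocked by dofetilide plus 5 SD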;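 note: thallium influx through hERG after potassium depolarization seen as dye fluorescence rise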
KCNK9 inh = blocks the human KCNK9 two-pore domain potassium channel | Q9NPC2 | HEK293 KCNK9, FluxOR thallium flux fluorescence; stronger effect = lower value | B-score at 10 µM | 310,000 compounds, 1.2% hits;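 active = ratio B-score over 3 SD below the library mean, with starting fluorescence within 5 SD of its mean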;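 note: negative B-score means less thallium flux so channel inhibition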
KCNQ1 block = blocks the human KCNQ1 potassium channel | B-score at 10 µM | 310,000 compounds, 1.3% hits | CHO-K1 KCNQ1, FluxOR thallium flux fluorescence; stronger effect = higher value | AID 2642;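 active = compounds whose thallium flux B-score, printed positive for inhibition, exceeds three library SD while starting fluorescence stays within three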;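 note: channel opened by potassium depolarization with thallium stimulus after 20 min compound exposure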
KCNK9 block conf = confirmation of human KCNK9 potassium channel inhibitors. inhibition, % at 10 µM. HEK293 KCNK9 cells, FluxOR thallium flux fluorescence. 4,900 compounds, 43% hits. shares compounds with KCNK9 inh. AID 492992;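 active = thallium signal inhibited by more than 5 SD of the compound-free buffer control wells, on both duplicate plates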;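 note: 0% = assay buffer control wells without compound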
Kir2-1 spec = selectivity of KCNK9 modulators against mouse Kir2.1; shares compounds with KCNK9 inh; Kir2.1 cells, FluxOR thallium flux fluorescence; inhibition, % at 10 µM; 4,900 compounds, 4% hits;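 active = thallium signal drop more than 5 SD beyond the mean of the no-compound control wells, seen in both duplicate plates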;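 note: signal is fluorescence rise after thallium addition divided by baseline fluorescence; plate controls were assay buffer only for no effect and full block by chlorpromazine control for full effect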
HEK293 Tl ctr = non-induced cell nonspecific activity of KCNK9 modulators. shares compounds with KCNK9 inh. non-induced KCNK9-HEK293, FluxOR thallium flux. inhibition, % at 10 µM. 4,900 compounds, 40% hits;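 active = thallium signal drop beyond 5 SD of the untreated control mean, on both duplicate plates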;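 note: plate controls were buffer only IC0 wells for no effect and SID17386958 at its maximal inhibitory level for full effect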
Active calls of the source: *; i = inactive; . = no result given.

SMILES	KCNQ1 act	KCNK3 inh	Kir21 inh	hERG rescue	KCNK9 inh	KCNQ1 block	KCNK9 block conf	Kir2-1 spec	HEK293 Tl ctr
CCn1c(SCC(=O)NC(C)c2ccccc2)nc2ccccc21 (centres undefined)	i	i	-3.42	-9.2	i	i	.	.	.
COc1ccc(C(=O)Nc2cc(OC)ccc2OC)cc1	i	i	-0.36	-7.6	i	i	.	.	.
O=C1C2=C(Nc3ccccc3SC2c2ccco2)c2ccccc21 (centres undefined)	i	i	0.04	-9.0	-18.5*	13*	65.0%*	i	30.5%*
CN(C)CCNC(=O)/C(=C/c1ccc(-c2ccc(Cl)cc2)o1)NC(=O)c1ccccc1	i	i	-1.64	-24.9	i	i	.	.	.
Cc1ccc(SCC(=O)OCC(=O)NCCC2=CCCCC2)cc1	i	i	0.52	-10.2	i	i	.	.	.
Cc1cccc2sc(NNC(=O)c3ccc(S(=O)(=O)N4CCc5ccccc5C4)cc3)nc12	i	i	0.03	-4.3	i	i	i	i	i
COc1cccc(OCCCOc2ccc([N+](=O)[O-])cc2Cl)c1	i	i	-1.12	-6.0	i	i	.	.	.
CCNCC(=O)N1c2ccccc2CCc2ccc(NC(=O)OC(C)C)cc21	i	i	2.64	-9.0	-12.9*	i	65.5%*	i	i
Cc1cc(C)c2nc(NNC(=O)c3ccc(S(=O)(=O)N4CCCCC4)cc3)sc2c1	i	i	0.09	-12.2	i	i	i	i	i
COC(=O)C1=CN(Cc2ccc(C)cc2)C=C(C(=O)OC)C1c1ccc(F)c(F)c1	i	i	0.1	-10.4	-10.8*	i	i	i	39.0%*
C=CCc1ccc(OCC(O)CN2CCC(Cc3ccccc3)CC2)c(OC)c1 (centres undefined)	i	i	-2.93	-19.6	i	i	.	.	.
COc1ccccc1OCCCCCc1c(C)n[nH]c1C	i	i	-1.39	-15.8	i	i	.	.	.
CCc1ccccc1NC(=O)c1ccc(S(=O)(=O)N2CCCC2)cc1	i	i	0.84	-8.6	i	i	.	.	.
CCN(CC)S(=O)(=O)c1ccc(N2CCOCC2)c(NC(=O)CC23CC4CC(CC(Br)(C4)C2)C3)c1	i	i	-0.1	-1.3	i	i	i	i	i
O=C(OC1CCS(=O)(=O)c2sccc21)c1ccccc1 (centres undefined)	i	i	-1.67	-7.1	i	i	.	.	.
CCOC(=O)c1c(C)c(C(=O)N2CCN(c3cccc(Cl)c3)CC2)c(C)n1C	i	i	0.25	-9.9	i	i	i	i	i
N=C1/C(=C\c2ccc(-c3ccc(C(=O)O)cc3)o2)C(=O)N=C2SC=C(c3ccccc3)N12	i	i	-0.4	-17.1	i	i	.	.	.
COc1cccc(NC(=S)N/N=C2/CCCCc3ccccc32)c1	15*	i	-0.28	-9.0	i	i	i	i	i
CC(C)Cc1nnc(NC(=O)c2ccncc2)s1	i	i	0.04	-1.7	i	i	.	.	.
Cc1ccc(NC2CCCN(C(=O)c3ccc4[nH]ccc4c3)C2)cc1C (centres undefined)	i	i	1.93	-6.4	i	i	i	i	i
O=C(CCSc1ccccc1)Nc1nccs1	i	i	1.16	-5.3	i	i	.	.	.
Cc1ccccc1CC(=O)Nc1ccon1	i	i	1.07	-11.3	i	i	.	.	.
Cc1cccnc1CCNC(=O)CC1C(=O)NCCN1CC1CCCCC1 (centres undefined)	i	i	0.32	-7.8	i	i	.	.	.
CCS(=O)(=O)C1=NN2C(=N)/C(=C\c3ccc(OCCOc4cccc(OC)c4)c(OC)c3)C(=O)N=C2S1	i	i	0	-26.1	i	i	i	i	i
Cc1ccc(C(=O)N/C(=C/c2ccc(-c3ccc([N+](=O)[O-])cc3)o2)C(=O)NCCCN(C)C)cc1	i	i	-1.42	-19.0	i	i	.	.	.
SMILES	KCNQ1 act	KCNK3 inh	Kir21 inh	hERG rescue	KCNK9 inh	KCNQ1 block	KCNK9 block conf	Kir2-1 spec	HEK293 Tl ctr
COc1cc(CN2CCCC(C(=O)c3ccccc3SC)C2)cc(OC)c1 (centres undefined)	i	i	-2.09	-12.3	i	i	i	i	i
O=C(/C=C/c1cccc([N+](=O)[O-])c1)NCCSCc1ccc(Cl)cc1	i	i	-0.87	-11.8	-8.95*	i	54.5%*	i	32.5%*
Cc1ccccc1Nc1nnc(SCC2CCCCO2)s1 (centres undefined)	i	i	-0.84	-6.4	-8.78*	i	i	i	i
COCCNC(=O)c1onc(CSc2cc(C)cc(C)c2)c1C(=O)NCCOC	i	i	0.23	-9.4	i	i	.	.	.
CCCCOC(=O)CSC(=S)N(C)Cc1cccs1	i	i	-0.05	-9.6	i	i	i	i	i
Cc1cc(Cl)cc2c(N=Nc3ccccc3C(=O)O)c(O)[nH]c12	i	i	0	-9.2	i	i	i	i	i
O=C(c1cccs1)c1no[n+]([O-])c1C(=O)c1cccs1	i	i	-10.6	-33.4	-11.3*	9*	44.5%*	35.5%*	52.5%*
C#CCOc1ccccc1/C=N/NC(=O)c1ccccc1OCc1ccccc1	i	i	0.07	-14.9	-9.6*	i	29.5%*	i	41.0%*
Cc1ccc(NC(=S)N/N=C/c2cccn2Cc2ccccc2F)cc1	i	i	1.78	-7.7	i	i	.	.	.
N#CCc1ccc(OC(=O)c2cccnc2Cl)cc1	i	i	-0.14	-0.6	i	i	.	.	.
Cc1c(C)c(C)c(C(=O)c2ccc(NC(=O)c3ccccc3C(=O)O)cc2)c(C)c1C	i	i	1.34	-11.7	i	i	i	i	i
CCCCCCNC(=O)c1cccc(-c2ccc(C)c3ccccc23)n1	i	i	1.44	-11.1	i	i	i	i	i
C=CCN(C(=O)c1csnn1)C(C(=O)NCc1ccc(F)cc1)c1cccs1 (centres undefined)	i	i	1.14	-7.3	i	i	.	.	.
CCOc1ccc(C(=S)N2CCCC2)c(OCC)c1	i	i	-0.02	-11.2	i	i	.	.	.
